In ChEMBL document CHEMBL1128417, “Synthesis and opioid activity of conformationally constrained dynorphin A analogues. 1. Conformational constraint in the "message" sequence” (J Med Chem, 1995):

How the values were obtained:
Cavia porcellus [1] = organism: Cavia porcellus; test: In vitro inhibition of electrically evoked contractions of the guinea pig ileum (GPI); assay type: functional
Procedure, shortened: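 Guinea pig ileum preparation, electrically stimulated; peptidase inhibitors (10 µM bestatin, 0.3 µM thiorphan) added to the tissue bath 5 min before each experiment. IC50 for inhibition of contractions taken from at least three replicates in tissues from different animals.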

[2] = target: Delta-type opioid receptor (Rattus norvegicus, UniProt P33533); test: Compound was evaluated for binding affinity against delta opioid receptor of rat forebrain using [3H]-DPDPE as the radioligand using competition binding assays.
Mu-type opioid receptor = Mu-type opioid receptor (Rattus norvegicus, UniProt P33535); test: Compound was evaluated for binding affinity against Opioid receptor mu 1 of rat forebrain using [3H]DAMGO as the radioligand using competition binding assays.
[3] = target: Kappa-type opioid receptor (Cavia porcellus, UniProt P41144); test: Compound was evaluated for binding affinity against Opioid receptor kappa 1 using as the radioligand using competition binding assays.
[4] = target: T1, Opioid receptors; mu & delta (Homo sapiens) (UniProt P41143+P35372); test: Ki ratio which is the ratio of Ki of k opioid receptor to the Ki of mu opioid receptor to the Ki of delta opioid receptor; 1/2.2/47; assay type: protein assay
Cavia porcellus [5] = organism: Cavia porcellus; test: Relative potency against electrically evoked contractions of the guinea pig ileum(GPI).; assay type: functional; set-up: reference not given here
[6] = target: T1, Opioid receptors; mu & delta (Homo sapiens); test: Ki ratio which is the ratio of Ki of k opioid receptor to the Ki of mu opioid receptor to the Ki of delta opioid receptor; 1/1.3/92; assay type: protein assay
[7] = target: T1, Opioid receptors; mu & delta (Homo sapiens); test: Ki ratio which is the ratio of Ki of k opioid receptor to the Ki of mu opioid receptor to the Ki of delta opioid receptor; 1.3/1/27; assay type: protein assay
[8] = target: T1, Opioid receptors; mu & delta (Homo sapiens); test: Ki ratio which is the ratio of Ki of k opioid receptor to the Ki of mu opioid receptor to the Ki of delta opioid receptor; 3.6/1/74; assay type: protein assay

| SMILES | IC50 (Cavia porcellus [1]) [nM] | Ki [2] [nM] | Ki (Mu-type opioid receptor) [nM] | Ki [3] [nM] | Relative potency (Cavia porcellus [5]) | other results |
| --- | --- | --- | --- | --- | --- | --- |
| CC[C@H](C)[C@H](NC(=O)[C@H](CCCN=C(N)N)NC(=O)[C@H](CCCN=C(N)N)NC(=O)[C@@H]1CCNC(=O)C[C@@H](NC(=O)[C@@H](N)Cc2ccc(O)cc2)C(=O)NCC(=O)N[C@@H](Cc2ccccc2)C(=O)N1)C(=O)N[C@@H](CCCN=C(N)N)C(=O)N1CCC[C@H]1C(=O)N[C@@H](CCCCN)C(=O)N[C@@H](CC(C)C)C(=O)N[C@@H](CCCCN)C(N)=O [listing 1 of 2 here] | 0.23 | 12 | 0.17 | 0.13 | – | – |
| CC[C@H](C)[C@H](NC(=O)[C@H](CCCN=C(N)N)NC(=O)[C@H](CCCN=C(N)N)NC(=O)[C@@H]1CNC(=O)C[C@@H](NC(=O)[C@@H](N)Cc2ccc(O)cc2)C(=O)NCC(=O)N[C@@H](Cc2ccccc2)C(=O)N1)C(=O)N[C@@H](CCCN=C(N)N)C(=O)N1CCC[C@@H]1C(=O)N[C@@H](CCCCN)C(=O)N[C@@H](CC(C)C)C(=O)N[C@@H](CCCCN)C(N)=O | – | – | – | – | – | Ki ratio [4]: kappa/mu/delta |
| CC[C@H](C)[C@H](NC(=O)[C@H](CCCN=C(N)N)NC(=O)[C@H](CCCN=C(N)N)NC(=O)[C@@H]1CNC(=O)C[C@@H](NC(=O)[C@@H](N)Cc2ccc(O)cc2)C(=O)NCC(=O)N[C@@H](Cc2ccccc2)C(=O)N1)C(=O)N[C@@H](CCCN=C(N)N)C(=O)N1CCC[C@H]1C(=O)N[C@@H](CCCCN)C(=O)N[C@@H](CC(C)C)C(=O)N[C@@H](CCCCN)C(N)=O [listing 1 of 2 here] | 0.16 | 10.2 | 0.49 | 0.22 | – | – |
| CC[C@H](C)[C@H](NC(=O)[C@H](CCCN=C(N)N)NC(=O)[C@H](CCCN=C(N)N)NC(=O)[C@H](CC(C)C)NC(=O)[C@H](Cc1ccccc1)NC(=O)CNC(=O)CNC(=O)[C@@H](N)Cc1ccc(O)cc1)C(=O)N[C@@H](CCCN=C(N)N)C(=O)N1CCC[C@H]1C(=O)N[C@@H](CCCCN)C(=O)N[C@@H](CC(C)C)C(=O)N[C@@H](CCCCN)C(N)=O [listing 1 of 2 here] | 0.22 | – | – | – | – | – |
| CC[C@H](C)[C@H](NC(=O)[C@H](CCCN=C(N)N)NC(=O)[C@H](CCCN=C(N)N)NC(=O)[C@H](CC(C)C)NC(=O)[C@H](Cc1ccccc1)NC(=O)CNC(=O)CNC(=O)[C@@H](N)Cc1ccc(O)cc1)C(=O)N[C@@H](CCCN=C(N)N)C(=O)N1CCC[C@H]1C(=O)N[C@@H](CCCCN)C(=O)N[C@@H](CC(C)C)C(=O)N[C@@H](CCCCN)C(N)=O [listing 2 of 2 here] | – | – | – | – | 100 | – |
| CC[C@H](C)[C@H](NC(=O)[C@H](CCCN=C(N)N)NC(=O)[C@H](CCCN=C(N)N)NC(=O)[C@@H]1CCNC(=O)C[C@@H](NC(=O)[C@@H](N)Cc2ccc(O)cc2)C(=O)NCC(=O)N[C@@H](Cc2ccccc2)C(=O)N1)C(=O)N[C@@H](CCCN=C(N)N)C(=O)N1CCC[C@@H]1C(=O)N[C@@H](CCCCN)C(=O)N[C@@H](CC(C)C)C(=O)N[C@@H](CCCCN)C(N)=O | – | – | – | – | – | Ki ratio [6]: kappa/mu/delta |
| CC[C@H](C)[C@H](NC(=O)[C@H](CCCN=C(N)N)NC(=O)[C@H](CCCN=C(N)N)NC(=O)[C@H](CN=C(N(C)C)N(C)C)NC(=O)[C@H](Cc1ccccc1)NC(=O)CNC(=O)[C@@H](CC(=O)O)NC(=O)[C@@H](N)Cc1ccc(O)cc1)C(=O)N[C@@H](CCCN=C(N)N)C(=O)N1CCC[C@H]1C(=O)N[C@@H](CCCCN)C(=O)N[C@@H](CC(C)C)C(=O)N[C@@H](CCCCN)C(N)=O | 0.46 | 4.31 | 0.16 | 0.21 | 48 | Ki ratio [7]: mu/kappa/delta |
| CC[C@H](C)[C@H](NC(=O)[C@H](CCCN=C(N)N)NC(=O)[C@H](CCCN=C(N)N)NC(=O)[C@@H]1CCNC(=O)C[C@@H](NC(=O)[C@@H](N)Cc2ccc(O)cc2)C(=O)NCC(=O)N[C@@H](Cc2ccccc2)C(=O)N1)C(=O)N[C@@H](CCCN=C(N)N)C(=O)N1CCC[C@H]1C(=O)N[C@@H](CCCCN)C(=O)N[C@@H](CC(C)C)C(=O)N[C@@H](CCCCN)C(N)=O [listing 2 of 2 here] | – | – | – | – | 96 | – |
| CC[C@H](C)[C@H](NC(=O)[C@H](CCCN=C(N)N)NC(=O)[C@H](CCCN=C(N)N)NC(=O)[C@H](CC(C)C)NC(=O)[C@H](Cc1ccccc1)NC(=O)CNC(=O)[C@@H](CC(=O)O)NC(=O)[C@@H](N)Cc1ccc(O)cc1)C(=O)N[C@@H](CCCN=C(N)N)C(=O)N1CCC[C@H]1C(=O)N[C@@H](CCCCN)C(=O)N[C@@H](CC(C)C)C(=O)N[C@@H](CCCCN)C(N)=O [listing 1 of 2 here] | 0.46 | 0.044 | 0.013 | 0.45 | – | – |
| CC[C@H](C)[C@H](NC(=O)[C@H](CCCN=C(N)N)NC(=O)[C@H](CCCN=C(N)N)NC(=O)[C@@H]1CNC(=O)C[C@@H](NC(=O)[C@@H](N)Cc2ccc(O)cc2)C(=O)NCC(=O)N[C@@H](Cc2ccccc2)C(=O)N1)C(=O)N[C@@H](CCCN=C(N)N)C(=O)N1CCC[C@H]1C(=O)N[C@@H](CCCCN)C(=O)N[C@@H](CC(C)C)C(=O)N[C@@H](CCCCN)C(N)=O [listing 2 of 2 here] | – | – | – | – | 138 | – |
| CC[C@H](C)[C@H](NC(=O)[C@H](CCCN=C(N)N)NC(=O)[C@H](CCCN=C(N)N)NC(=O)[C@H](CC(C)C)NC(=O)[C@H](Cc1ccccc1)NC(=O)CNC(=O)[C@@H](CC(=O)O)NC(=O)[C@@H](N)Cc1ccc(O)cc1)C(=O)N[C@@H](CCCN=C(N)N)C(=O)N1CCC[C@H]1C(=O)N[C@@H](CCCCN)C(=O)N[C@@H](CC(C)C)C(=O)N[C@@H](CCCCN)C(N)=O [listing 2 of 2 here] | – | – | – | – | 32 | – |
| CC[C@H](C)[C@H](NC(=O)[C@H](CCCN=C(N)N)NC(=O)[C@H](CCCN=C(N)N)NC(=O)[C@H](CCCN=C(N(C)C)N(C)C)NC(=O)[C@H](Cc1ccccc1)NC(=O)CNC(=O)[C@@H](CC(=O)O)NC(=O)[C@@H](N)Cc1ccc(O)cc1)C(=O)N[C@@H](CCCN=C(N)N)C(=O)N1CCC[C@H]1C(=O)N[C@@H](CCCCN)C(=O)N[C@@H](CC(C)C)C(=O)N[C@@H](CCCCN)C(N)=O | 1.78 | 14.2 | 0.28 | 0.36 | 12 | – |
| CC[C@H](C)[C@H](NC(=O)[C@H](CCCN=C(N)N)NC(=O)[C@H](CCCN=C(N)N)NC(=O)[C@@H]1CCCNC(=O)C[C@@H](NC(=O)[C@@H](N)Cc2ccc(O)cc2)C(=O)NCC(=O)N[C@@H](Cc2ccccc2)C(=O)N1)C(=O)N[C@@H](CCCN=C(N)N)C(=O)N1CCC[C@H]1C(=O)N[C@@H](CCCCN)C(=O)N[C@@H](CC(C)C)C(=O)N[C@@H](CCCCN)C(N)=O | 0.4 | 14.1 | 0.19 | 0.68 | 55 | Ki ratio [8]: mu/kappa/delta |
| CC[C@H](C)[C@H](NC(=O)[C@H](CCCN=C(N)N)NC(=O)[C@H](CCCN=C(N)N)NC(=O)[C@H](CCN=C(N(C)C)N(C)C)NC(=O)[C@H](Cc1ccccc1)NC(=O)CNC(=O)[C@@H](CC(=O)O)NC(=O)[C@@H](N)Cc1ccc(O)cc1)C(=O)N[C@@H](CCCN=C(N)N)C(=O)N1CCC[C@H]1C(=O)N[C@@H](CCCCN)C(=O)N[C@@H](CC(C)C)C(=O)N[C@@H](CCCCN)C(N)=O | 0.18 | 7.52 | 0.32 | 0.14 | 122 | – |
